Experimental data published in ChEMBL document CHEMBL3297708, “Lead optimization of a novel series of imidazo[1,2-a]pyridine amides leading to a clinical candidate (Q203) as a multi- and extensively-drug-resistant anti-tuberculosis agent” (J Med Chem, 2014).
pIC50: −log10 of the molar value. Values after ≈ are worked out from the molar mass of the structure shown.

What was measured:
Cytochrome P450 2C9 = Cytochrome P450 2C9 (Homo sapiens, UniProt P11712); test: Inhibition of recombinant CYP2C9 (unknown origin) by LC/MS/MS analysis; assay type: ADME
Cytochrome P450 2C9, sequence (P11712 whole entry): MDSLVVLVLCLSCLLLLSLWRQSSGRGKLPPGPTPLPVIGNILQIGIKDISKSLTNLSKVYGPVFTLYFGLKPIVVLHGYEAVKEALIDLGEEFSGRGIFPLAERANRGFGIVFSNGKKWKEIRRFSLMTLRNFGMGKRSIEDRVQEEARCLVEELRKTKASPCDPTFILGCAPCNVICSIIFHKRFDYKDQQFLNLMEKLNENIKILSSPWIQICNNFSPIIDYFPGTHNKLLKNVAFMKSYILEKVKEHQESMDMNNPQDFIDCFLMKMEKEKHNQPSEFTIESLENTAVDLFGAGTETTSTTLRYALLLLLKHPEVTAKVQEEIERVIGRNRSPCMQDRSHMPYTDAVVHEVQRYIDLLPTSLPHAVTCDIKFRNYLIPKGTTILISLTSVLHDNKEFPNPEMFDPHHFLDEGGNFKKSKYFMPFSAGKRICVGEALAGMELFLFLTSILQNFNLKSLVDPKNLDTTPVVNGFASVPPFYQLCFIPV
How it was run: (§1)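 Recombinant CYP enzymes (5 pmol/mL) with substrate, in 100 mM potassium phosphate pH 7.4, 3.3 mM MgCl2, with or without 1 mM NADPH; incubated 10 min (CYP1A2, CYP2C9), 20 min (CYP2C19, CYP2D6), or 3 min (CYP3A4); stopped with cold stop solution containing tolbutamide internal standard; metabolite measured by LC-MS/MS.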

Cytochrome P450 2C19 = Cytochrome P450 2C19 (Homo sapiens, UniProt P33261); test: Inhibition of recombinant CYP2C19 (unknown origin) by LC/MS/MS analysis; assay type: ADME; how it was run: as §1
Cytochrome P450 2C19, sequence (P33261 whole entry): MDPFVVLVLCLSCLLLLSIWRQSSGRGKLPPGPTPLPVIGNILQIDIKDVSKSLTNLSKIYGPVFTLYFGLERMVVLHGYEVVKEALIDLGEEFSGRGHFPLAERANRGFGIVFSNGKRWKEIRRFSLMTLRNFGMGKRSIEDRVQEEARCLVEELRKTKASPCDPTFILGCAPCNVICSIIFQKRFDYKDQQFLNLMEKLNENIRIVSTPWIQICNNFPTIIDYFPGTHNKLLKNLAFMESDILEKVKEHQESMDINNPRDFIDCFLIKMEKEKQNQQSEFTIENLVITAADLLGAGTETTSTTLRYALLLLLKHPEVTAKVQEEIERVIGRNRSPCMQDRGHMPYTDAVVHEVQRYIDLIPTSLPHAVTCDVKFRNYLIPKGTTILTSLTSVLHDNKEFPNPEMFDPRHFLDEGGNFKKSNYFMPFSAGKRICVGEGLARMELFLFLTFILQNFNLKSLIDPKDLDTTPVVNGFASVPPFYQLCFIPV

Cytochrome P450 2D6 = Cytochrome P450 2D6 (Homo sapiens, UniProt P10635); test: Inhibition of recombinant CYP2D6 (unknown origin) by LC/MS/MS analysis; assay type: ADME; how it was run: as §1
Cytochrome P450 2D6, sequence (P10635 whole entry): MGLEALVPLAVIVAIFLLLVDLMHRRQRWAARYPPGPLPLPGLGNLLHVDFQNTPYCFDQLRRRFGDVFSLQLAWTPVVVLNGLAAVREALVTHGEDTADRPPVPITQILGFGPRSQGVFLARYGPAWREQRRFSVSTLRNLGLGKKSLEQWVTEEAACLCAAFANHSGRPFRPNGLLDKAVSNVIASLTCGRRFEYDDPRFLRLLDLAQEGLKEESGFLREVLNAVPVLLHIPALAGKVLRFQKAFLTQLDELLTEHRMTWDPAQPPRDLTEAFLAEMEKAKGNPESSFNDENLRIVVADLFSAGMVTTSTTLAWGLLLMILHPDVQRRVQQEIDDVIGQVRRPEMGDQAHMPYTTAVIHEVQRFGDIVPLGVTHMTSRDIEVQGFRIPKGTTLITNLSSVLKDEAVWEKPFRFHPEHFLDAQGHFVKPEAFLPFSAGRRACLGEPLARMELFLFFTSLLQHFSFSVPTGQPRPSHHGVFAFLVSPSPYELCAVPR

[1] = tested on: Mycobacterium tuberculosis; test: Antimycobacterial activity against Mycobacterium tuberculosis H37Rv in liquid broth culture medium; assay type: functional
How it was run: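 M. tuberculosis H37Rv replicating in liquid broth culture medium; MIC80 determined, i.e. concentration inhibiting 80% of growth.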

[2] = Half life in mouse liver microsomes; assay type: ADME
How it was run: (§2)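 Metabolic stability measured by incubation in human or mouse liver microsomal preparations; half-life reported.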

Cytochrome P450 3A4 = Cytochrome P450 3A4 (Homo sapiens, UniProt P08684); test: Inhibition of recombinant CYP3A4 (unknown origin) by LC/MS/MS analysis; assay type: ADME; how it was run: as §1
Cytochrome P450 3A4, sequence (P08684 whole entry): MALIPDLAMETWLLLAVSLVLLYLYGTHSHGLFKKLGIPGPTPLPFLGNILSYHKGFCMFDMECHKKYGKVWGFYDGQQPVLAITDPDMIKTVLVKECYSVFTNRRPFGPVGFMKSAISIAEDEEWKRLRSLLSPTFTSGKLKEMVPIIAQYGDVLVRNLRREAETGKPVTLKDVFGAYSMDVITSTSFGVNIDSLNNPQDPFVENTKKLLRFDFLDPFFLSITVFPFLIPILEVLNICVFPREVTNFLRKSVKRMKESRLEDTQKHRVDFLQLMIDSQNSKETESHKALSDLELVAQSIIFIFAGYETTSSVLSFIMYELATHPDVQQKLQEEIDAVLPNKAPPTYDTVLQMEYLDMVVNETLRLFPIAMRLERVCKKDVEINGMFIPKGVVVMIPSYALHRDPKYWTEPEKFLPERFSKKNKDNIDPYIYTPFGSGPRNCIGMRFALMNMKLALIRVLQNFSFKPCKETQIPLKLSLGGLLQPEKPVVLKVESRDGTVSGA

[3] = Half life in human liver microsomes; assay type: ADME; how it was run: as §2
[4] = tested on: Mycobacterium tuberculosis; test: Antimycobacterial activity against Mycobacterium tuberculosis H37Rv in macrophages; assay type: functional
How it was run: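 M. tuberculosis H37Rv replicating inside macrophages; intracellular MIC80 determined, i.e. concentration inhibiting 80% of growth.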

Cytochrome P450 1A2 = molecular target: T1, Cytochrome P450 1A2 (Homo sapiens, UniProt P05177); test: Inhibition of recombinant CYP1A2 (unknown origin) by LC/MS/MS analysis; assay type: ADME; how it was run: as §1
T1 sequence (P05177 whole entry): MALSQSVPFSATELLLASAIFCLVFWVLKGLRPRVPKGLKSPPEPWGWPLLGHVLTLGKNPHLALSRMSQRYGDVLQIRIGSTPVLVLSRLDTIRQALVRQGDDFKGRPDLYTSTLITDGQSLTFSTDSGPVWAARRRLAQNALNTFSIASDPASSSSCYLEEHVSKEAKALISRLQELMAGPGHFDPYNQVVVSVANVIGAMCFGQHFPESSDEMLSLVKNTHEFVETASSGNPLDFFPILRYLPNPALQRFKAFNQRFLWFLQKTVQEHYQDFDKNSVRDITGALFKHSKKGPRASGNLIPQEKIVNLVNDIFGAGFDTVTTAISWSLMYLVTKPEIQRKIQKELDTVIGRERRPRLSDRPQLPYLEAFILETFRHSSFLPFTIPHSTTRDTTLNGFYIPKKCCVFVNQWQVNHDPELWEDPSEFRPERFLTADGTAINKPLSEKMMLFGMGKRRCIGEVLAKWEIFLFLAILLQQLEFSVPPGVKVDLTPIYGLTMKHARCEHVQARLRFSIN

[5] = Solubility of the compound in aqueous solution at pH 2.1; assay type: physicochemical
[6] = Solubility of the compound in phosphate buffer at pH 7.4; assay type: physicochemical

| SMILES | pIC50 (Cytochrome P450 2C9) | pIC50 (Cytochrome P450 2C19) | pIC50 (Cytochrome P450 2D6) | MIC80 [1] [µM] | half-life [2] [min] | pIC50 (Cytochrome P450 3A4) | half-life [3] [min] | MIC80 [4] [µM] | pIC50 (Cytochrome P450 1A2) | solubility [5] [µg/mL] | solubility [6] [µg/mL] |
| --- | --- | --- | --- | --- | --- | --- | --- | --- | --- | --- | --- |
| CCc1nc2cc(Cl)ccn2c1C(=O)NCc1ccc(N2CCC(c3ccc(Cl)cc3)CC2)cc1 | 6.72 | 6.42 | < 4.40 | 0.001 (≈ 0.507 ng/mL) | 112 | < 4.40 | 67.3 | 0.00046 (≈ 0.233 ng/mL) | < 4.40 |  |  |
| CCc1nc2ccc(Cl)cn2c1C(=O)N(C)Cc1ccc(-c2ccccc2)cc1 |  |  |  | 8.69 (≈ 3510 ng/mL) |  |  |  | 0.97 (≈ 392 ng/mL) |  |  |  |
| CCc1nc2ccc(Cl)cn2c1C(=O)NCc1ccc(-c2ccc(Cl)cc2)cc1 |  |  |  | 0.0009 (≈ 0.382 ng/mL) | > 60 |  | 83 | 0.00045 (≈ 0.191 ng/mL) |  | 1.42 (≈ 3.35 µM) | 1.97 (≈ 4.64 µM) |
| CCc1nc2ccc(Cl)cn2c1NC(=O)Cc1ccc(-c2ccccc2)cc1 |  |  |  | 1.67 (≈ 651 ng/mL) |  |  |  | 0.69 (≈ 269 ng/mL) |  |  |  |
| CCc1nc2cc(Cl)ccn2c1C(=O)NCc1ccc(N2CCC(Cl)CC2)cc1 |  |  |  | 0.019 (≈ 8.2 ng/mL) | 5.2 |  | 11 | 0.002 (≈ 0.863 ng/mL) |  |  |  |
| CCc1nc2cc(Cl)ccn2c1C(=O)NCc1ccc(N2CCCCCC2)cc1 |  |  |  | 0.035 (≈ 14.4 ng/mL) | 1.9 |  | 2.9 | 0.01 (≈ 4.11 ng/mL) |  |  |  |
| CCc1nc2ccc(Cl)cn2c1C(=O)Nc1ccc(-c2ccccc2)cc1 |  |  |  | > 10 |  |  |  | > 10 |  |  |  |
| CCc1nc2cc(Cl)ccn2c1C(=O)NCc1ccc(N2CCN(c3ccc(OC(F)(F)F)cc3)CC2)cc1 | 6.77 | < 4.40 | < 4.40 | 0.0018 (≈ 1 ng/mL) | > 60 | < 4.40 | > 120 | 0.00011 (≈ 0.0614 ng/mL) | < 4.40 |  |  |
| CCc1nc2ccc(Cl)cn2c1CC(=O)Nc1ccc(-c2ccccc2)cc1 |  |  |  | > 10 |  |  |  | > 10 |  |  |  |
| CCc1nc2cc(Cl)ccn2c1C(=O)NCc1ccc(N2CCCCC2)cc1 |  |  |  | 0.016 (≈ 6.35 ng/mL) | 2.3 |  | 13.2 | 0.0082 (≈ 3.25 ng/mL) |  |  |  |
| CCc1nc2cc(Cl)ccn2c1C(=O)NCc1ccc(-n2cc3c(c2)CCCC3)cc1 |  |  |  | 0.034 (≈ 14.7 ng/mL) | 62.3 |  | 27.3 | 0.00374 (≈ 1.62 ng/mL) |  |  |  |
| CO[C@H]1/C=C/O[C@@]2(C)Oc3c(C)c(O)c4c(O)c(c(/C=N/N5CCN(C)CC5)c(O)c4c3C2=O)NC(=O)/C(C)=C\C=C\[C@H](C)[C@H](O)[C@@H](C)[C@@H](O)[C@@H](C)[C@H](OC(C)=O)[C@@H]1C [RIFAMPIN] |  |  |  | 0.0266 (≈ 21.9 ng/mL) |  |  |  | 0.18 (≈ 148 ng/mL) |  |  |  |
| CCc1nc2cc(Cl)ccn2c1C(=O)NCc1ccc(-c2ccc(C(=O)O)cc2)cc1 |  |  |  | 0.25 (≈ 108 ng/mL) | > 120 |  | > 120 | 0.217 (≈ 94.2 ng/mL) |  |  |  |
| CCc1nc2ccc(Cl)cn2c1CC(=O)NCc1ccc(-c2ccccc2)cc1 |  |  |  | > 10 |  |  |  | > 10 |  |  |  |
| Cc1nc2ccc(Cl)cn2c1C(=O)NCc1ccc(-c2ccccc2)cc1 |  |  |  | 0.175 (≈ 65.8 ng/mL) | > 60 |  | > 120 | 0.042 (≈ 15.8 ng/mL) |  |  |  |
| CCc1nc2cc(Cl)ccn2c1C(=O)NCc1ccc(N2CCC(C(F)(F)F)CC2)cc1 |  |  |  | 0.0008 (≈ 0.372 ng/mL) | 5.1 |  | 6.5 | 0.00047 (≈ 0.219 ng/mL) |  |  |  |
| CCc1nc2cc(Cl)ccn2c1C(=O)NCc1ccc(N2CCC(c3ccc(F)cc3)CC2)cc1 | 6.30 | 6.22 | < 4.40 | 0.54 (≈ 265 ng/mL) | 18.4 | 5.68 | 6.8 | 0.00066 (≈ 0.324 ng/mL) | < 4.40 |  |  |

| SMILES | pIC50 (Cytochrome P450 2C9) | pIC50 (Cytochrome P450 2C19) | pIC50 (Cytochrome P450 2D6) | MIC80 [1] [µM] | half-life [2] [min] | pIC50 (Cytochrome P450 3A4) | half-life [3] [min] | MIC80 [4] [µM] | pIC50 (Cytochrome P450 1A2) | solubility [5] [µg/mL] | solubility [6] [µg/mL] |
| --- | --- | --- | --- | --- | --- | --- | --- | --- | --- | --- | --- |
| CCc1nc2cc(Cl)ccn2c1C(=O)NCc1ccc(-c2ccc(C)cc2)cc1 |  |  |  | < 0.0005 | 23.1 |  | 25.4 | 0.00135 (≈ 0.545 ng/mL) |  |  |  |
| CCc1nc2ccc(Cl)cn2c1C(=O)NCc1ccc(-c2ccc(C)cc2)cc1 |  |  |  | 0.0007 (≈ 0.283 ng/mL) | 40.6 |  | 30.5 | 0.00043 (≈ 0.174 ng/mL) |  | 1.42 (≈ 3.52 µM) | 1.56 (≈ 3.86 µM) |
| CCc1nc2cc(Cl)ccn2c1C(=O)NCc1ccc(N2CC3CCCCC3C2)cc1 (stereo not drawn) |  |  |  | 0.025 (≈ 10.9 ng/mL) | 6.3 |  | 14.9 | 0.0094 (≈ 4.11 ng/mL) |  |  |  |
| CCc1nc2ccccn2c1C(=O)NCc1ccc(-c2ccccc2)cc1 |  |  |  | 0.063 (≈ 22.4 ng/mL) |  |  | 27.1 | 0.097 (≈ 34.5 ng/mL) |  |  |  |
| CCc1nc2ccc(Cl)cn2c1CNCc1ccc(-c2ccccc2)cc1 |  |  |  | 0.81 (≈ 304 ng/mL) |  |  |  | 0.2 (≈ 75.2 ng/mL) |  |  |  |
| CCc1nc2cc(Cl)ccn2c1C(=O)NCc1ccc(-c2ccc(C(C)(C)C)cc2)cc1 |  |  |  | 0.012 (≈ 5.35 ng/mL) | 50.7 |  | 18.5 | 0.00046 (≈ 0.205 ng/mL) |  |  |  |
| CCc1nc2cc(Cl)ccn2c1C(=O)NCc1ccc(-c2ccncc2)cc1 |  |  |  | 2.22 (≈ 868 ng/mL) |  |  | 28.9 | 0.74 (≈ 289 ng/mL) |  |  |  |
| CCc1nc2ccc(Cl)cn2c1C(=O)NCc1ccc(-c2ccc(C#N)cc2)cc1 |  |  |  | < 0.0005 | > 60 |  | > 120 | 0.00068 (≈ 0.282 ng/mL) |  | 1.06 (≈ 2.55 µM) | 0.61 (≈ 1.47 µM) |
| CC(C)c1nc2ccccn2c1C(=O)NCc1ccc(-c2ccccc2)cc1 |  |  |  | 3.13 (≈ 1160 ng/mL) |  |  | 31.6 | 3.13 (≈ 1160 ng/mL) |  |  |  |
| CCc1nc2cc(Cl)ccn2c1C(=O)NCc1ccc(-c2ccc(Cl)cc2)cc1 |  |  |  | 0.0013 (≈ 0.552 ng/mL) | > 60 |  | > 120 | 0.00101 (≈ 0.429 ng/mL) |  |  |  |
| CCc1nc2cc(Cl)ccn2c1C(=O)NCc1ccc(N2CCN(C)CC2)cc1 |  |  |  | 4.39 (≈ 1810 ng/mL) | 12.1 |  | 117 | 0.36 (≈ 148 ng/mL) |  |  |  |
| CCc1nc2ccc(Cl)cn2c1C(=O)NCc1ccc(-c2ccccc2Cl)cc1 |  |  |  | 0.043 (≈ 18.2 ng/mL) | 13.1 |  | 38.9 | 0.0093 (≈ 3.95 ng/mL) |  |  |  |
| CCc1nc2cc(Cl)ccn2c1C(=O)NCc1ccc(N2CCN(C(C)C)CC2)cc1 |  |  |  | 3 (≈ 1320 ng/mL) | 8.9 |  | > 120 | 0.14 (≈ 61.6 ng/mL) |  |  |  |
| CCCc1nc2ccccn2c1C(=O)NCc1ccc(-c2ccccc2)cc1 |  |  |  | 1.18 (≈ 436 ng/mL) | 8.7 |  | 22.4 | 0.05 (≈ 18.5 ng/mL) |  |  |  |
| CCc1nc2cc(Cl)ccn2c1C(=O)NCc1ccc(-c2ccc[nH]2)cc1 |  |  |  | 2 (≈ 758 ng/mL) | 10.8 |  | > 120 | 0.14 (≈ 53 ng/mL) |  |  |  |
| CCc1nc2ccc(Cl)cn2c1C(=O)NCc1ccc(-c2ccccc2)cc1 |  |  |  | 0.045 (≈ 17.5 ng/mL) | 19.3 |  | 22.8 | 0.00139 (≈ 0.542 ng/mL) |  |  |  |
| Cc1nc2ccccn2c1C(=O)NCc1ccc(-c2ccccc2)cc1 |  |  |  | 0.25 (≈ 85.4 ng/mL) |  |  |  | 0.02 (≈ 6.83 ng/mL) |  |  |  |
